In ChEMBL document CHEMBL1926651, “Design, synthesis, antiviral and cytostatic evaluation of novel isoxazolidine nucleotide analogues with a 1,2,3-triazole linker” (Eur J Med Chem, 2012):
Calls of active or inactive are those of the source.

Assays:
[1] = tested on: Human alphaherpesvirus 1; assay: Antiviral activity against Herpes simplex virus 1 KOS infected in human HEL cells assessed as inhibition of viral plaque formation at 250 uM; type: functional, organism-based
Procedure, shortened: (§1)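 Confluent host cell monolayers were inoculated with 100 CCID50 of virus in the presence of test compound at serial dilutions (250, 50, 10, … μM). Viral cytopathicity was scored once it reached completion in untreated virus-infected controls.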

[2] = tested on: Human alphaherpesvirus 2; assay: Antiviral activity against Herpes simplex virus 2 G infected in human HEL cells assessed as inhibition of viral plaque formation at 250 uM; type: functional, organism-based; settings: strain G
[3] = tested on: Human alphaherpesvirus 1; assay: Antiviral activity against thymidine kinase-deficient acv-resistant Herpes simplex virus 1 KOS infected in human HEL cells assessed as inhibition of viral plaque formation at 250 uM; type: functional, organism-based
[4] = tested on: Vaccinia virus; assay: Antiviral activity against Vaccinia virus infected in human HEL cells assessed as inhibition of viral plaque formation at 250 uM; type: functional, organism-based; settings: Orthopoxvirus vaccinia; procedure, shortened: as §1
[5] = tested on: Vesicular stomatitis virus; assay: Antiviral activity against Vesicular stomatitis virus infected in human HEL cells assessed as inhibition of viral plaque formation at 250 uM; type: functional, organism-based; procedure, shortened: as §1
[6] = tested on: Human betaherpesvirus 5; assay: Antiviral activity against Human cytomegalovirus AD169 infected in human HEL cells assessed as inhibition of viral plaque formation at 250 uM; type: functional, organism-based
[7] = tested on: Human betaherpesvirus 5; assay: Antiviral activity against Human cytomegalovirus Davis infected in human HEL cells assessed as inhibition of viral plaque formation at 250 uM; type: functional, organism-based
[8] = tested on: Human alphaherpesvirus 3; assay: Antiviral activity against thymidine kinase-positive Varicella Zoster virus Oka infected in human HEL cells assessed as inhibition of viral plaque formation at 250 uM; type: functional, cell-based; settings: strain Oka vaccine
[9] = tested on: Human alphaherpesvirus 3; assay: Antiviral activity against thymidine kinase-deficient Varicella Zoster virus 07/1 infected in human HEL cells assessed as inhibition of viral plaque formation at 250 uM; type: functional, organism-based
[10] = tested on: Human respirovirus 3; assay: Antiviral activity against Parainfluenza-3 virus infected in african green monkey Vero cells assessed as inhibition of viral plaque formation at 250 uM; type: functional, organism-based; procedure, shortened: as §1
[11] = tested on: Mammalian orthoreovirus 1; assay: Antiviral activity against Reovirus-1 infected in african green monkey Vero cells assessed as inhibition of viral plaque formation at 250 uM; type: functional, organism-based; procedure, shortened: as §1
[12] = tested on: Sindbis virus; assay: Antiviral activity against Sindbis virus infected in african green monkey Vero cells assessed as inhibition of viral plaque formation at 250 uM; type: functional, organism-based; procedure, shortened: as §1
[13] = tested on: Coxsackievirus B4; assay: Antiviral activity against Coxsackievirus B4 infected in african green monkey Vero cells assessed as inhibition of viral plaque formation at 250 uM; type: functional, organism-based; procedure, shortened: as §1
[14] = tested on: Punta Toro virus; assay: Antiviral activity against Punta Toro virus infected in african green monkey Vero cells assessed as inhibition of viral plaque formation at 250 uM; type: functional, organism-based
[15] = tested on: Vesicular stomatitis virus; assay: Antiviral activity against Vesicular stomatitis virus infected in human Hela cells assessed as inhibition of viral plaque formation at 250 uM; type: functional, organism-based
[16] = tested on: Coxsackievirus B4; assay: Antiviral activity against Coxsackievirus B4 infected in human HeLa cells assessed as inhibition of viral plaque formation at 250 uM; type: functional, organism-based; procedure, shortened: as §1
[17] = tested on: Respiratory syncytial virus; assay: Antiviral activity against Respiratory syncytial virus infected in human HeLa cells assessed as inhibition of viral plaque formation at 250 uM; type: functional, organism-based; procedure, shortened: as §1
[18] = tested on: Felid alphaherpesvirus 1; assay: Antiviral activity against Felid herpesvirus 1 infected in CrFK cells assessed as inhibition of viral plaque formation at 250 uM; type: functional, organism-based; procedure, shortened: as §1
[19] = tested on: Feline coronavirus; assay: Antiviral activity against Feline coronavirus infected in CrFK cells assessed as inhibition of viral plaque formation at 250 uM; type: functional, organism-based; procedure, shortened: as §1
[20] = tested on: Human immunodeficiency virus 2; assay: Antiviral activity against Human immunodeficiency virus 2 infected in human CEM cells assessed as inhibition of virus-induced giant cell formation after 4 days by microscopic analysis; type: functional, organism-based; settings: CCRF-CEM
Procedure, shortened: (§2)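 CEM cells at about 3 × 10⁵ cells/cm³ were infected with 100 CCID50/mL of HIV-1(IIIB) or HIV-2(ROD), then seeded into wells holding test compound dilutions. After 4 days at 37 °C, virus-induced giant cell formation was scored microscopically.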

[21] = tested on: Human immunodeficiency virus 1; assay: Antiviral activity against Human immunodeficiency virus 1 infected in human CEM cells assessed as inhibition of virus-induced giant cell formation after 4 days by microscopic analysis; type: functional, organism-based; settings: CCRF-CEM; procedure, shortened: as §2

Measured: Activity

CCOC(=O)C1=C[C@@H](OC(CC)CC)[C@H](NC(C)=O)[C@@H](N)C1
inactive: all assays above

NC(=O)c1ncn([C@@H]2O[C@H](CO)[C@@H](O)[C@H]2O)n1
inactive: all assays above

Nc1ccn(C[C@@H](CO)OCP(=O)(O)O)c(=O)n1
inactive: all assays above

Nc1nc2c(ncn2COC(CO)CO)c(=O)[nH]1
inactive: all assays above

Nc1nc2c(ncn2COCCO)c(=O)[nH]1
inactive: all assays above

Nc1ncnc2c1ncn2C[C@H](O)CO
inactive: all assays above

O=c1[nH]c(=O)n([C@H]2C[C@H](O)[C@@H](CO)O2)cc1/C=C/Br
inactive: all assays above
